# Test results taken from ChEMBL document CHEMBL4049407, “Positional Scanning Identifies the Molecular Determinants of a High Affinity Multi-Leucine Inhibitor for Furin and PACE4” (J Med Chem, 2017).
# Peptide text beside a SMILES is read from it. * marks the point of attachment. FITC = O=C1OC2(c3ccc(O)cc3Oc3cc(O)ccc32)c2ccc(NC(=S)*)cc21; NH(4-amidinobenzyl) = N=C(N)c1ccc(CN*)cc1; βAla = NCCC(=O)O
# Key:
# [1] = Drug uptake in human DU145 cells assessed as geometric mean fluorescence intensity after 1 hr by propidium iodine-staining based FACS analysis; type: ADME, cell-based; conditions: du-145, 1 h
# Outline: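 DU145 cells exposed 1 h to FITC-labelled peptide (10 µM) in serum-free RPMI, detached with trypsin:EDTA and pelleted, with no trypsin wash. Dead cells excluded by 2 min propidium iodide (10 µg/mL). Flow cytometry read 10 000 events/sample, and uptake was given as geometric mean fluorescence.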
# [2] = Drug uptake in human DU145 cells assessed as geometric mean fluorescence intensity preincubated for 1 hr followed by trypsin washout for 5 mins by propidium iodine-staining based FACS analysis; type: ADME, cell-based; conditions: du-145, 5 min
# Outline: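 DU145 cells given FITC-labelled peptide (10 µM) for 1 h in serum-free RPMI, harvested by trypsin:EDTA, then washed twice with 0.05% trypsin for 5 min at 37 °C to strip membrane-bound peptide. Propidium iodide (10 µg/mL, 2 min) excluded damaged cells. 10 000 events/sample were read by flow cytometry as geometric mean fluorescence.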
# [3] = biological target: T1, Proprotein convertase subtilisin/kexin type 6 (Homo sapiens, UniProt P29122); test: Inhibition of recombinant human PACE4 expressed in drosophila S2 cells using pyrGlu-Arg-Thr-Lys-Arg-7-amido-4-methylcoumarin as substrate after 60 mins by spectrofluorometry method; type: cell-based
# T1 sequence (P29122 whole entry): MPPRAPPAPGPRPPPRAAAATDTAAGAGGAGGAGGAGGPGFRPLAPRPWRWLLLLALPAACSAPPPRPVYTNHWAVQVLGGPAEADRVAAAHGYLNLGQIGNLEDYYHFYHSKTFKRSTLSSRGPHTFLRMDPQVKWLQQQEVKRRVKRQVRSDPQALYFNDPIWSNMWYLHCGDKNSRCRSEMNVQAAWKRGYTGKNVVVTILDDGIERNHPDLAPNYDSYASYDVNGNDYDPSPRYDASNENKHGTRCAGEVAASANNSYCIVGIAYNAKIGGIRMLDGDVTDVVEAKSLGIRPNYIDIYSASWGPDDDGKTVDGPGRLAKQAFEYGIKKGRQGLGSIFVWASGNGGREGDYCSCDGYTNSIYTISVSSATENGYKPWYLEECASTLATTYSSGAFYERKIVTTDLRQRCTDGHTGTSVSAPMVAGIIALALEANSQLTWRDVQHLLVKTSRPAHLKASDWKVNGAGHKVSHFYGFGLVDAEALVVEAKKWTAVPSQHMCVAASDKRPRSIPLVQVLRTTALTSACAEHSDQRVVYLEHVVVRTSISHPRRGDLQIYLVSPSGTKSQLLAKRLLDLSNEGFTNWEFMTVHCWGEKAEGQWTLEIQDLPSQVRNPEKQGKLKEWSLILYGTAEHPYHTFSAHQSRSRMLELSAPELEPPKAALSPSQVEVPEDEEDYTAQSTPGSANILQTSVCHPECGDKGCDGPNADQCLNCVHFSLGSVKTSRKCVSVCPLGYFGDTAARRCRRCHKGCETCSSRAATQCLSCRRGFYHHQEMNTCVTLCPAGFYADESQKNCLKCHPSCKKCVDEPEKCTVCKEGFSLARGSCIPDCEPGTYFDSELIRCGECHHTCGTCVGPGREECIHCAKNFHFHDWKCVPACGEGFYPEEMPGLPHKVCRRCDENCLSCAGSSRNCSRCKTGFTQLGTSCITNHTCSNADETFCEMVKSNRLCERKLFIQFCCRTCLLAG
# Outline: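 Human recombinant purified PACE4 at 2 units/100 µL (20.18 nM), in 20 mM BisTris pH 6.5, 1 mM CaCl2, 1.8 mg/mL BSA. Substrate 100 µM, KM 4.035 µM. Inhibitor 1 nM to 10 µM; 60 min at 37°C. Fluorescence ex 370 / em 460 nm. Ki by Morrison tight-binding equation; three independent experiments, mean ± SD.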
# [4] = biological target: Furin (Homo sapiens, UniProt P09958); test: Inhibition of recombinant human furin expressed in drosophila S2 cells using pyrGlu-Arg-Thr-Lys-Arg-7-amido-4-methylcoumarin as substrate after 60 mins by spectrofluorometry method; type: cell-based
# Sequence of Furin (P09958 whole entry): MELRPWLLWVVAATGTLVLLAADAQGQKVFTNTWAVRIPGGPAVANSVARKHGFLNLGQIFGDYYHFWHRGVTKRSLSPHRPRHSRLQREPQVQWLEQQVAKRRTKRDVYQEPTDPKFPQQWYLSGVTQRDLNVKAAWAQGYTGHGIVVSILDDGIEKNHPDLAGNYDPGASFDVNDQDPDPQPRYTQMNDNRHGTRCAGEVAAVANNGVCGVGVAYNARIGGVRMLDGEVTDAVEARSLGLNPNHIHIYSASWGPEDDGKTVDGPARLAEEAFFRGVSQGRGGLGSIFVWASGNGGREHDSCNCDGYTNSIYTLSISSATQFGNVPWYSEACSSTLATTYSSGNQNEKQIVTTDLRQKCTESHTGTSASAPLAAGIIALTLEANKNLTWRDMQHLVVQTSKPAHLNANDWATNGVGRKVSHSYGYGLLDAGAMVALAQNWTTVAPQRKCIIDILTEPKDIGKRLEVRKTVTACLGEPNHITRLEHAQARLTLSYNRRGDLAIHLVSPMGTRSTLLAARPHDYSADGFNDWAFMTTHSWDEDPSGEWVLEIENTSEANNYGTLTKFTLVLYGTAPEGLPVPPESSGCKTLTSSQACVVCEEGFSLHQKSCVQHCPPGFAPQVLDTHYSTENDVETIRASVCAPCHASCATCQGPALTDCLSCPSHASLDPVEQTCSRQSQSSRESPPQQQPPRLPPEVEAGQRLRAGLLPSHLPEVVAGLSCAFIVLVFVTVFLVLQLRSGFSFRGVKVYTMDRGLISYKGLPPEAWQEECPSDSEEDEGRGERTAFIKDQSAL
# Outline: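 Human recombinant purified furin at 2 units/100 µL (0.54 nM), in 100 mM HEPES pH 7.5, 1 mM CaCl2, 1 mM β-mercaptoethanol, 1.8 mg/mL BSA. His-containing peptides run instead in 20 mM BisTris pH 6.5 with the same additives. Substrate 100 µM, KM 5.04 µM. Inhibitor 1 nM to 10 µM; 60 min at 37°C. Fluorescence ex 370 / em 460 nm. Ki by Morrison equation; triplicate experiments, mean ± SD.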
# [5] = test system: LNCaP; test: Antiproliferative activity against human LNCAP cells assessed as reduction in metabolic activity after 72 hrs by MTT assay; type: functional, cell-based
# Outline: (§1)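 Cells kept at 37°C, 5% CO2 in RPMI 1640 (DU145 with 5% FBS, 1500 cells/well; LNCaP with 10% FBS, 2500 cells/well) on poly-L-lysine coated plates. Peptides added 24 h after plating in fresh serum medium at 0, 1, 10, 25, 50, 75, 100, 250 µM for 72 h. MTT 1 mg/mL final for 4 h; formazan dissolved in 2-propanol HCl. Signal normalised to water vehicle; IC50 from dose-response curves.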
# [6] = test system: DU-145; test: Antiproliferative activity against human DU145 cells assessed as reduction in metabolic activity after 72 hrs by MTT assay; type: functional, cell-based; conditions: DU-145, 72 h; outline: as §1
# [7] = species on record: Homo sapiens; test: Selectivity index, ratio of Ki for recombinant human furin expressed in drosophila S2 cells to Ki for recombinant human PACE4 expressed in drosophila S2 cells; type: cell-based
# Outline: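 Ratio Ki(furin)/Ki(PACE4). […] PACE4 buffer was BisTris pH 6.5; furin buffer was HEPES pH 7.5, or BisTris pH 6.5 for His peptides. Ki fitted by Morrison equation from three independent experiments.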
smiles,measurement,setting,value
CC(C)C[C@H](NC(=O)CCNC(=S)Nc1ccc2c(c1)C(=O)OC21c2ccc(O)cc2Oc2cc(O)ccc21)C(=O)N[C@@H](CC(C)C)C(=O)N[C@@H](CC(C)C)C(=O)N[C@@H](CCCNC(=N)N)C(=O)N[C@@H](CCCNC(=N)N)C(=O)N[C@H](C(=O)N[C@@H](CCCCN)C(=O)NCc1ccc(C(=N)N)cc1)C(C)C ({FITC-βAla}-LLLRRVK-{NH(4-amidinobenzyl)}),Flu intensity,[1],12.6
same,Flu intensity,[2],2.73
CC(C)C[C@H](NC(=O)CCNC(=S)Nc1ccc2c(c1)C(=O)OC21c2ccc(O)cc2Oc2cc(O)ccc21)C(=O)N[C@@H](CC(C)C)C(=O)N[C@@H](CC(C)C)C(=O)N[C@@H](CC(C)C)C(=O)N[C@@H](CCCNC(=N)N)C(=O)N[C@H](C(=O)N[C@@H](CCCCN)C(=O)NCc1ccc(C(=N)N)cc1)C(C)C ({FITC-βAla}-LLLLRVK-{NH(4-amidinobenzyl)}),Flu intensity,[1],46.61
same,Flu intensity,[2],47.45
CC[C@H](C)[C@H](NC(=O)[C@H](CC(C)C)NC(=O)[C@H](CC(C)C)NC(=O)[C@H](CC(C)C)NC(C)=O)C(=O)N[C@@H](CCCNC(=N)N)C(=O)N[C@H](C(=O)N[C@@H](CCCCN)C(=O)NCc1ccc(C(=N)N)cc1)C(C)C (Ac-LLLIRVK-{NH(4-amidinobenzyl)}),Ki,[3],8 nM
same,Ki,[4],27 nM
same,IC50,[5],28000 nM
same,IC50,[6],50000 nM
same,Ratio Ki,[7],3.4
CC(=O)N[C@@H](CC(C)C)C(=O)N[C@@H](CC(C)C)C(=O)N[C@@H](Cc1ccc(O)cc1)C(=O)N[C@@H](CC(C)C)C(=O)N[C@@H](CCCNC(=N)N)C(=O)N[C@H](C(=O)N[C@@H](CCCCN)C(=O)NCc1ccc(C(=N)N)cc1)C(C)C (Ac-LLYLRVK-{NH(4-amidinobenzyl)}),Ki,[3],4.8 nM
same,Ki,[4],5.9 nM
same,IC50,[5],130000 nM
same,IC50,[6],50000 nM
same,Ratio Ki,[7],1.2
CC[C@H](C)[C@H](NC(=O)[C@H](CC(C)C)NC(=O)[C@H](CC(C)C)NC(C)=O)C(=O)N[C@H](C(=O)N[C@@H](CCCNC(=N)N)C(=O)N[C@H](C(=O)N[C@@H](CCCCN)C(=O)NCc1ccc(C(=N)N)cc1)C(C)C)[C@@H](C)CC,Ki,[3],9.8 nM
same,Ki,[4],8.1 nM
same,IC50,[5],30000 nM
same,IC50,[6],20000 nM
same,Ratio Ki,[7],0.8
CC[C@H](C)[C@H](NC(=O)[C@H](CC(C)C)NC(C)=O)C(=O)N[C@@H](CC(C)C)C(=O)N[C@@H](CC(C)C)C(=O)N[C@@H](CCCNC(=N)N)C(=O)N[C@H](C(=O)N[C@@H](CCCCN)C(=O)NCc1ccc(C(=N)N)cc1)C(C)C (Ac-LILLRVK-{NH(4-amidinobenzyl)}),Ki,[3],2.5 nM
same,Ki,[4],2 nM
same,IC50,[5],40000 nM
same,IC50,[6],31000 nM
same,Ratio Ki,[7],0.8
CC(=O)N[C@@H](Cc1ccc(O)cc1)C(=O)N[C@@H](CC(C)C)C(=O)N[C@@H](CC(C)C)C(=O)N[C@@H](CC(C)C)C(=O)N[C@@H](CCCNC(=N)N)C(=O)N[C@H](C(=O)N[C@@H](CCCCN)C(=O)NCc1ccc(C(=N)N)cc1)C(C)C (Ac-YLLLRVK-{NH(4-amidinobenzyl)}),Ki,[3],6.2 nM
same,Ki,[4],4 nM
same,IC50,[5],160000 nM
same,IC50,[6],23000 nM
same,Ratio Ki,[7],0.6
CC[C@H](C)[C@H](NC(=O)[C@H](CC(C)C)NC(=O)[C@H](CC(C)C)NC(=O)[C@H](CC(C)C)NC(=O)CCNC(=S)Nc1ccc2c(c1)C(=O)OC21c2ccc(O)cc2Oc2cc(O)ccc21)C(=O)N[C@@H](CCCNC(=N)N)C(=O)N[C@H](C(=O)N[C@@H](CCCCN)C(=O)NCc1ccc(C(=N)N)cc1)C(C)C ({FITC-βAla}-LLLIRVK-{NH(4-amidinobenzyl)}),Flu intensity,[1],87.66
same,Flu intensity,[2],99.26
CC(=O)N[C@@H](CCC(N)=O)C(=O)N[C@@H](CC(C)C)C(=O)N[C@@H](CC(C)C)C(=O)N[C@@H](CC(C)C)C(=O)N[C@@H](CCCNC(=N)N)C(=O)N[C@H](C(=O)N[C@@H](CCCCN)C(=O)NCc1ccc(C(=N)N)cc1)C(C)C (Ac-QLLLRVK-{NH(4-amidinobenzyl)}),Ki,[3],3 nM
same,Ki,[4],3 nM
same,IC50,[5],> 250000 nM
same,IC50,[6],150000 nM
same,Ratio Ki,[7],1
CC(=O)N[C@@H](CC(C)C)C(=O)N[C@@H](Cc1ccccc1)C(=O)N[C@@H](CC(C)C)C(=O)N[C@@H](CC(C)C)C(=O)N[C@@H](CCCNC(=N)N)C(=O)N[C@H](C(=O)N[C@@H](CCCCN)C(=O)NCc1ccc(C(=N)N)cc1)C(C)C (Ac-LFLLRVK-{NH(4-amidinobenzyl)}),Ki,[3],8 nM
same,Ki,[4],7 nM
same,IC50,[5],31000 nM
same,IC50,[6],36000 nM
same,Ratio Ki,[7],0.9
